Assay [1] concerns Mus musculus. Put plainly: Evaluated in vivo for their ability to decrease plasma glucose levels in diabetic C57BL/KsJ ob/ob mouse at a dose 100 mg/kg/day, **p indicates <0.01. In kind it is functional. Summed up: (§1)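 Mice dosed orally once daily for 4 days; plasma glucose and insulin measured and expressed as percent change versus a vehicle-treated group (mean ± SE, 4-6 mice/group). NS is generally less than -15% change. Significance is versus vehicle-treated mice.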

The subject of assay [2] is Mus musculus. Nature of the assay: Evaluated in vivo for their ability to decrease plasma glucose levels in diabetic C57BL/KsJ db/db mouse at a dose 100 mg/kg/day, *p indicates <0.05. In kind it is functional. In a few lines: as §1
Assay [3] concerns Mus musculus. Put plainly: Evaluated for their ability to decrease plasma insulin levels in mouse at a dose 100 mg/kg/day, **p indicates <0.01. The format is functional. Summed up:
as §1

Assay [4] relates to Mus musculus. Nature of the assay: Evaluated in vivo for their ability to decrease plasma glucose levels in diabetic C57BL/KsJ ob/ob mouse at a dose 10 mg/kg/day, *p indicates <0.05. The format is functional. Summed up:
as §1

The target of assay [5] is T1, Tyrosine-protein phosphatase non-receptor type 1 (Rattus norvegicus) (UniProt P20417).
T1 sequence (whole entry): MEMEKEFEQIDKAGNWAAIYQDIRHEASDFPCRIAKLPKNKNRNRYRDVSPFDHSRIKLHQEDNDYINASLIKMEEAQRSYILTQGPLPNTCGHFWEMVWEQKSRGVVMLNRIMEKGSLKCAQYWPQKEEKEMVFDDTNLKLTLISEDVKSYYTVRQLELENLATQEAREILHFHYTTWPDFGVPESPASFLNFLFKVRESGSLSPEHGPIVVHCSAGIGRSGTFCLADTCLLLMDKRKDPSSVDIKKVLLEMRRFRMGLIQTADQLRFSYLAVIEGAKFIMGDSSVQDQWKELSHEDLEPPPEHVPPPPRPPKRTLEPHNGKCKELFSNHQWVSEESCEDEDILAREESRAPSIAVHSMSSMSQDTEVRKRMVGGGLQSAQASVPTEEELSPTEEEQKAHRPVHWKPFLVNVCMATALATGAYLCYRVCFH
Put plainly: Inhibition of PTPase (PTP1B) activity in rat hepatic membrane at 50 uM concentration, using pNPP as the substrate. In kind it is cell membranes. Conditions: Liver. Summed up: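 Liver membranes from male Sprague-Dawley rats (100-150 g), about 30 µg protein per well. Preincubated 10 min at 37 °C with compound in 1.25% DMSO in 50 mM HEPES pH 7.4. Then 6.33 mM pNPP for 30 min at 37 °C, stopped with NaOH. p-Nitrophenol read at 410 nm. Run in triplicate. Reported as percent of untreated control.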

Assay [6] concerns the target T1, Tyrosine-protein phosphatase non-receptor type 1 (Rattus norvegicus). Put plainly: Inhibition of PTPase activity using recombinant r-PTP1B as the enzyme and IR-triphosphopeptide as substrate at 50 uM. In a few lines: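 Rat recombinant PTP1B in 33 mM TRIS-HCl, 2 mM EDTA, 50 mM β-mercaptoethanol, pH 7.4 (about 1000-2000 nmol/min/mg). Preincubated 10 min at 37 °C with or without compound in HEPES buffer pH 7.4. Released phosphate read by malachite green-ammonium molybdate at 650 nm against a phosphate standard. Quadruplicates. IC50 by four-parameter logistic fit.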

Regarding `C/C(=C\Cn1oc(=O)[nH]c1=O)c1cccc(OCc2nc(-c3ccc(C(F)(F)F)cc3)oc2C)c1`, the Decrease is on record as 58% in the assay with Mus musculus [1], 62% in the assay with Mus musculus [2], 86% in the assay with Mus musculus [3] and 20% in the assay with Mus musculus [4]. Moreover, the inhibition – broadly, the share of the control response that was lost under treatment – in assay [5] came out at 49%; in assay [6], 1.9%.

(Values after ChEMBL document CHEMBL1132971, “New azolidinediones as inhibitors of protein tyrosine phosphatase 1B with antihyperglycemic properties” (J Med Chem, 2000).)
